Data on nine molecules can be found in PMC6287576 (International Journal for Parasitology: Drugs and Drug …, 2018).

The subject of experiment [1] is recombinant A. suum N-AChR. To be noted: ref Zheng et al., 2017; cited from earlier work.
Experiment [2] has as its target T1, C. elegans N-AChR (ACR-16) (Caenorhabditis elegans, UniProt P48180).
T1 sequence (P48180 20-498): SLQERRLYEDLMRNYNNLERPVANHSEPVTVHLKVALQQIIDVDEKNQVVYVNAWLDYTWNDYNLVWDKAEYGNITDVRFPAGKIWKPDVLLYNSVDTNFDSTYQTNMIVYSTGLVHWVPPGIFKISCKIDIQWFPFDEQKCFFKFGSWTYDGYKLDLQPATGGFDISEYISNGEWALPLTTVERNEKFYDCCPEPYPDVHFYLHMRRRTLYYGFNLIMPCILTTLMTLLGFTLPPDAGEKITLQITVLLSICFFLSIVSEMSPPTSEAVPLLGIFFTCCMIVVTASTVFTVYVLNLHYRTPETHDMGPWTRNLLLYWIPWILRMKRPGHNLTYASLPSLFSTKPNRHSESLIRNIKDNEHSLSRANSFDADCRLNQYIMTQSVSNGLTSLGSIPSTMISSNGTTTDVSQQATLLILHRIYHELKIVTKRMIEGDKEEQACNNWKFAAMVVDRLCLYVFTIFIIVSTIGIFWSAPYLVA
Description: Two-electrode voltage-clamp, Cel-N-AChR in Xenopus oocytes. It counts as cell-based. The settings on record: for Hill slope: Cel N-AChR.

Experiment [3] addresses T2, P. equorum N-AChR (ACR-16) (Parascaris equorum, UniProt A0A3S9VMQ8).
T2 sequence (A0A3S9VMQ8 25-504): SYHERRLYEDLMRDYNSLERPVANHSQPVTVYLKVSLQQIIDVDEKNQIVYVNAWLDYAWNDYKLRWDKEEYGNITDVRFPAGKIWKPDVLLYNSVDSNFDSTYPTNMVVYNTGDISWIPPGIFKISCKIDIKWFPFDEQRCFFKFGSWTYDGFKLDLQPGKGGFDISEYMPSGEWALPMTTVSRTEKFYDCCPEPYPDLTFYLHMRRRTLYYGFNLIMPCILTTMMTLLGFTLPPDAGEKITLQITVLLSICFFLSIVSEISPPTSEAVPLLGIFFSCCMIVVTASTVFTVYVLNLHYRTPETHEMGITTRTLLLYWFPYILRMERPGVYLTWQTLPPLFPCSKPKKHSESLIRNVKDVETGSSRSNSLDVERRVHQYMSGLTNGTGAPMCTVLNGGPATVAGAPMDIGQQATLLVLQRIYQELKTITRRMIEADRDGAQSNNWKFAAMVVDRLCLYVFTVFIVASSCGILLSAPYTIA
As to the kind of experiment: Two-electrode voltage-clamp, Peq-N-AChR in Xenopus oocytes. It counts as cell-based. To be noted: for Hill slope: Peq N-AChR; for current elicited by perfusion: Peq-N-AChR, 100 μM.

In experiment [4] the test system is H. contortus L3 larvae, anthelmintic-susceptible Weybridge isolate. As to the kind of experiment: Automated larval migration assay. The settings on record: Haemonchus contortus, read-out: IC50 (L3 migration, ALMA).
The subject of experiment [5] is C. elegans acr-16 (ok789) mutant lacking N-AChR. Description: C. elegans paralysis assay, acr-16 mutant. Also on record: species or system Caenorhabditis elegans. The settings on record: agar plate containing 31 mM drug, 15-60 min.
In experiment [6] the test system is H. contortus L3 larvae, Lev/Pyr/Ivm multi-resistant Kokstad isolate. Description: Automated larval migration assay. Also on record: species or system Haemonchus contortus. To be noted: for IC50: Haemonchus contortus, read-out: IC50 (L3 migration, ALMA); for resistance factor between Kok and Wey: based on respective ALMA IC50 values.
The test system of another experiment is H. contortus L-AChR-2. As to the kind of experiment: Two-electrode voltage-clamp, Hco-L-AChR-2 in Xenopus oocytes. Type of experiment: cell-based, Haemonchus contortus. To be noted: 100 μM.
The subject of experiment [7] is C. elegans lev-8 (ok1519) mutant lacking L-AChR. Description: C. elegans paralysis assay, lev-8 mutant. Details: species or system Caenorhabditis elegans. The settings on record: agar plate containing 31 mM drug, 15-60 min.
Experiment [8] concerns C. elegans L-AChR. Description: Two-electrode voltage-clamp, Cel-L-AChR in Xenopus oocytes. To be noted: 100 μM. It counts as cell-based, Caenorhabditis elegans.
For the next experiment, the system named is H. contortus L-AChR-1. As to the kind of experiment: Two-electrode voltage-clamp, Hco-L-AChR-1 in Xenopus oocytes. It counts as cell-based, Haemonchus contortus. The settings on record: 100 μM.
Experiment [9] has as its system C. elegans Bristol N2 (wild type). Description: C. elegans paralysis assay, N2. Also on record: species or system Caenorhabditis elegans. The settings on record: agar plate containing 31 mM drug, 15-60 min.
In experiment [10] the test system is C. elegans L-AChR. To be noted: recombinant C. elegans L-AChR in Xenopus oocytes; ref Boulin et al., 2008; cited from earlier work.
Experiment [11] relates to H. contortus Kokstad isolate (eggs). Description: Egg hatch assay, Kokstad isolate. Also on record: species or system Haemonchus contortus. The settings on record: triplicate. A digest of the protocol: (§1)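 Benzimidazole test compound applied to eggs of each sheep-passaged isolate to establish benzimidazole susceptibility or resistance status. Method followed a published egg hatch protocol. ED50 reported in μg/ml, from triplicate tests.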

The test system of experiment [12] is H. contortus Weybridge isolate (eggs). As to the kind of experiment: Egg hatch assay, Weybridge isolate. Also on record: species or system Haemonchus contortus. The settings on record: triplicate. A digest of the protocol: as §1

In brackets after ≈: the same amount, converted by molar mass. Structures can show the parent of a compound that is named as a salt.

Consider `C#Cc1cncc([C@@H]2CCCCN2)c1` [(S)-5-ethynyl-anabasine], for which the agonist potency entry in experiment [1] is on record as “higher agonist potency than other nicotine alkaloids”.

In the case of `CC(=O)OCC[N+](C)(C)C` [Acetylcholine, Acetylcholine chloride], in [2], the EC50 came out at 22 ± 1.2 µM and the Hill slope worked out at 2.1 ± 0.4. Besides, the “current elicited by perfusion” value in experiment [2] (Cel-N-AChR, 100 μM) is given as “robust currents in the μA range”. In [3], the Hill slope turned out to be 2.0 ± 0.2 and the “current elicited by perfusion” value is listed as “robust currents in the μA range”.

With `c1cncc([C@@H]2CCCCN2)c1` [Anabasine, anabasine], the IC50 was determined as 179 ± 7.9 µM in experiment [4] and 141 ± 6.9 µM in experiment [6]. For the same molecule, the figures for the “effect on motility (paralysis)” value in [5], in experiment [7] and in experiment [9] were “significantly less sensitive”, “affected” and “affected”, respectively. Moreover, the response of oocytes entry is listed as “very small currents on few oocytes” in the experiment with H. contortus L-AChR-2, “failed to induce significant response” in the experiment on C. elegans L-AChR [8] and “failed to induce significant response” in the experiment with H. contortus L-AChR-1. Also, the EC50 amounted to 27.5 ± 0.9 µM in experiment [2] and 1.7 ± 0.1 µM in experiment [3]. The Hill slope in experiment [2] came to 2.4 ± 0.4; in [3] it was 1.8 ± 0.2. The “current elicited by perfusion” value was “very similar currents as for Nic” in experiment [2] (Cel-N-AChR, 100 μM) and “very similar currents as for Nic” in experiment [3].

For `c1ccc([C@H]2CN3CCSC3=N2)cc1` [Levamisole, (−)-tetramisole hydrochloride], the IC50 in [4] is 1.14 ± 0.03 µM; in experiment [6], 14 ± 0.35 µM. The “resistance factor between Kok and Wey” value in [6] was 12.3. Moreover, the “sensitivity of recombinant receptor” value in the experiment with C. elegans L-AChR [10] is listed as “sensitive”.

For `CN1CCC[C@H]1c1cccnc1` [Nicotine, (−)-nicotine hydrogen tartrate], the IC50 in [4] was 611 ± 55.1 µM; in [6], 1170 ± 67.7 µM. In addition, the “effect on motility (paralysis)” value is reported as “significantly less sensitive” in experiment [5], “affected” in experiment [7] and “affected” in experiment [9]. In addition, the response of oocytes result is listed as “responded robustly” with H. contortus L-AChR-2, “failed to induce significant response” with C. elegans L-AChR [8] and “failed to induce significant response” in the experiment on H. contortus L-AChR-1. In addition, the figures for the EC50 in [2] and in [3] were 15.1 ± 1.3 µM and 2.9 ± 0.5 µM, respectively. Besides, the Hill slope in [2] was found to be 2.2 ± 0.2; in experiment [3], 1.7 ± 0.2. In experiment [2] (Cel-N-AChR, 100 μM), the “% of ACh response” value stood at 79.5 ± 7.5%. Also, the Emax at 100 µM in experiment [3] (read-out: % of ACh response) stood at 96.6 ± 9.2%. In addition, in the experiment on C. elegans L-AChR [10], the “sensitivity of recombinant receptor” value is “insensitive”.

In the case of `CN1CCCN=C1/C=C/c1cccs1` [Pyrantel, pyrantel citrate], the IC50 in experiment [4] was 0.77 ± 0.01 µM. Further, in [6], the IC50 is 18.5 ± 1.32 µM; the “resistance factor between Kok and Wey” value turned out to be 23.9.

For `c1ccc2[nH]c(-c3cscn3)nc2c1` [TBZ, thiabendazole], the “ED50 (egg hatch assay)” value in experiment [11] turned out to be 0.437 ± 0.205 µg/mL (≈ 2.17 µM); in [12] it was 0.024 ± 0.001 µg/mL (≈ 0.119 µM).

As for (±)-nornicotine, the “effect on motility (paralysis)” value in experiment [5] is “significantly less sensitive”; in [7], “affected”; in experiment [9], “affected”. For the same molecule, the response of oocytes entry with H. contortus L-AChR-2 is recorded as “very small currents on few oocytes”; with C. elegans L-AChR [8] it was “failed to induce significant response”; in the experiment with H. contortus L-AChR-1 it was “failed to induce significant response”. For the same molecule, the Hill slope in experiment [2] turned out to be 2.7 ± 0.4; in experiment [3], 1.9 ± 0.3. Further, the “current elicited by perfusion” value in experiment [2] (Cel-N-AChR, 100 μM) is “very similar currents as for Nic”; in experiment [3], “very similar currents as for Nic”.

Consider ivermectin, for which the “resistance factor between Kok and Wey” value in [6] was determined as 15.1.
